Results as given in ChEMBL document CHEMBL1932990, “Synthesis and antifungal activity of 6,7-bis(arylthio)-quinazoline-5,8-diones and furo[2,3-f]quinazolin-5-ols” (2012).
Values after ≈ are worked out from the molar mass of the structure shown.

Key:
Type in all cases: functional
Aspergillus niger = assay: Antifungal activity against Aspergillus niger KCTC 1231 after 2 days by twofold broth dilution method; settings: KCTC 1231, 48 h
Method in brief: (§1)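 Two-fold broth dilution in modified Sabouraud dextrose broth. Inoculum about 1 × 10⁵ cells/mL. Test agents at final concentrations from 0.2 to 50.0. Incubated at 37 °C, and MIC read after 2 days. Fluconazole and 5-fluorocytosine served as standard agents.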

Pichia kudriavzevii = assay: Antifungal activity against Candida krusei Berkout KCCM 11655 after 1 day by twofold broth dilution method; settings: Berkout KCCM 11655, 24 h
Method in brief: (§2)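 Two-fold broth dilution in modified Sabouraud dextrose broth. Inoculum about 1 × 10⁵ cells/mL. Test agents at final concentrations from 0.2 to 50.0. Incubated at 37 °C, and MIC read after 1 day. Fluconazole and 5-fluorocytosine served as standard agents.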

Candida tropicalis = assay: Antifungal activity against Candida tropicalis Berkout KCCM 50662 after 1 day by twofold broth dilution method; settings: Berkout KCCM 50662, 24 h; method in brief: as §2
Candida albicans = assay: Antifungal activity against Candida albicans Berkout KCCM 50235 after 1 day by twofold broth dilution method; settings: Berkout KCCM 50235, 24 h; method in brief: as §2
Cryptococcus neoformans = assay: Antifungal activity against Cryptococcus neoformans KCCM 50564 after 1 day by twofold broth dilution method; settings: KCCM 50564, 24 h; method in brief: as §2
Aspergillus flavus = assay: Antifungal activity against Aspergillus flavus KCCM 11899 after 2 days by twofold broth dilution method; settings: KCCM 11899, 48 h; method in brief: as §1

| Compound | MIC (Aspergillus niger) [mg/L] | MIC (Pichia kudriavzevii) [mg/L] | MIC (Candida tropicalis) [mg/L] | MIC (Candida albicans) [mg/L] | MIC (Cryptococcus neoformans) [mg/L] | MIC (Aspergillus flavus) [mg/L] |
| --- | --- | --- | --- | --- | --- | --- |
| CCOC(=O)c1c(N)oc2c1c(Sc1ccc(OC)cc1)c(O)c1ncncc12 | 12.5 (≈ 30.4 µM) | 50 (≈ 122 µM) | 25 (≈ 60.8 µM) | 12.5 (≈ 30.4 µM) | 12.5 (≈ 30.4 µM) | 12.5 (≈ 30.4 µM) |
| CCOC(=O)c1c(N)oc2c1c(Sc1ccc(C)cc1)c(O)c1ncncc12 | 6.3 (≈ 15.9 µM) | 6.3 (≈ 15.9 µM) | 6.3 (≈ 15.9 µM) | 3.2 (≈ 8.09 µM) | 3.2 (≈ 8.09 µM) | 6.3 (≈ 15.9 µM) |
| CCOC(=O)c1c(N)oc2c1c(Sc1ccc(Cl)cc1)c(O)c1ncncc12 | 3.2 (≈ 7.69 µM) | 50 (≈ 120 µM) | 50 (≈ 120 µM) | 25 (≈ 60.1 µM) | 6.3 (≈ 15.1 µM) | 6.3 (≈ 15.1 µM) |
| CCOC(=O)c1c(N)oc2c1c(Sc1ccc(Br)cc1)c(O)c1ncncc12 | 6.3 (≈ 13.7 µM) | 25 (≈ 54.3 µM) | 25 (≈ 54.3 µM) | 12.5 (≈ 27.2 µM) | 3.2 (≈ 6.95 µM) | 50 (≈ 109 µM) |
| CCOC(=O)c1c(N)oc2c1c(Sc1ccc(F)c(F)c1)c(O)c1ncncc12 | 12.5 (≈ 29.9 µM) | 6.3 (≈ 15.1 µM) | 3.2 (≈ 7.67 µM) | 3.2 (≈ 7.67 µM) | 6.3 (≈ 15.1 µM) | 3.2 (≈ 7.67 µM) |
| CCOC(=O)c1c(N)oc2c1c(Sc1ccc(F)cc1)c(O)c1ncncc12 | 50 (≈ 125 µM) | 6.3 (≈ 15.8 µM) | 3.2 (≈ 8.01 µM) | 6.3 (≈ 15.8 µM) | 3.2 (≈ 8.01 µM) | 12.5 (≈ 31.3 µM) |
| CCOC(=O)c1c(N)oc2c1c(Sc1cccc(Cl)c1)c(O)c1ncncc12 | 25 (≈ 60.1 µM) | 50 (≈ 120 µM) | 25 (≈ 60.1 µM) | 50 (≈ 120 µM) | 12.5 (≈ 30.1 µM) | 12.5 (≈ 30.1 µM) |
| CCOC(=O)c1c(N)oc2c1c(SCC)c(O)c1ncncc12 | 3.2 (≈ 9.6 µM) | 25 (≈ 75 µM) | 25 (≈ 75 µM) | 50 (≈ 150 µM) | 12.5 (≈ 37.5 µM) | 6.3 (≈ 18.9 µM) |
| O=C1C(Sc2ccc(F)cc2)=C(Sc2ccc(F)cc2)C(=O)c2ncncc21 | 3.2 (≈ 7.76 µM) | 12.5 (≈ 30.3 µM) | 6.3 (≈ 15.3 µM) | 1.6 (≈ 3.88 µM) | 1.6 (≈ 3.88 µM) | 3.2 (≈ 7.76 µM) |
| COc1ccc(SC2=C(Sc3ccc(OC)cc3)C(=O)c3ncncc3C2=O)cc1 | 3.2 (≈ 7.33 µM) | 3.2 (≈ 7.33 µM) | 25 (≈ 57.3 µM) | 25 (≈ 57.3 µM) | 6.3 (≈ 14.4 µM) | 0.8 (≈ 1.83 µM) |
| O=C1C(Sc2ccc(Cl)cc2)=C(Sc2ccc(Cl)cc2)C(=O)c2ncncc21 | 1.6 (≈ 3.59 µM) | 3.2 (≈ 7.19 µM) | 12.5 (≈ 28.1 µM) | 6.3 (≈ 14.1 µM) | 6.3 (≈ 14.1 µM) | 3.2 (≈ 7.19 µM) |
| O=C1C(Sc2ccc(Br)cc2)=C(Sc2ccc(Br)cc2)C(=O)c2ncncc21 | 3.2 (≈ 5.99 µM) | 6.3 (≈ 11.8 µM) | 50 (≈ 93.6 µM) | 6.3 (≈ 11.8 µM) | 12.5 (≈ 23.4 µM) | 6.3 (≈ 11.8 µM) |
| Cc1ccc(SC2=C(Sc3ccc(C)cc3)C(=O)c3ncncc3C2=O)cc1 | 3.2 (≈ 7.91 µM) | 6.3 (≈ 15.6 µM) | 6.3 (≈ 15.6 µM) | 12.5 (≈ 30.9 µM) | 50 (≈ 124 µM) | 3.2 (≈ 7.91 µM) |
| Cc1ccc(SC2=C(Sc3ccc(C)c(C)c3)C(=O)c3ncncc3C2=O)cc1C | 25 (≈ 57.8 µM) | 12.5 (≈ 28.9 µM) | 12.5 (≈ 28.9 µM) | 12.5 (≈ 28.9 µM) | 3.2 (≈ 7.4 µM) | 12.5 (≈ 28.9 µM) |
| O=C1C(Sc2cccc(F)c2)=C(Sc2cccc(F)c2)C(=O)c2ncncc21 | 25 (≈ 60.6 µM) | 12.5 (≈ 30.3 µM) | 25 (≈ 60.6 µM) | 6.3 (≈ 15.3 µM) | 1.6 (≈ 3.88 µM) | 25 (≈ 60.6 µM) |
| Cc1cccc(SC2=C(Sc3cccc(C)c3)C(=O)c3ncncc3C2=O)c1 | 1.6 (≈ 3.96 µM) | 25 (≈ 61.8 µM) | 12.5 (≈ 30.9 µM) | 3.2 (≈ 7.91 µM) | 0.8 (≈ 1.98 µM) | 6.3 (≈ 15.6 µM) |
| O=C1C(Sc2ccccc2)=C(Sc2ccccc2)C(=O)c2ncncc21 | 6.3 (≈ 16.7 µM) | 6.3 (≈ 16.7 µM) | 6.3 (≈ 16.7 µM) | 6.3 (≈ 16.7 µM) | 25 (≈ 66.4 µM) | 3.2 (≈ 8.5 µM) |
| O=C1C(Sc2ccc(F)c(F)c2)=C(Sc2ccc(F)c(F)c2)C(=O)c2ncncc21 | 12.5 (≈ 27.9 µM) | 12.5 (≈ 27.9 µM) | 6.3 (≈ 14 µM) | 12.5 (≈ 27.9 µM) | 6.3 (≈ 14 µM) | 1.6 (≈ 3.57 µM) |
| O=C1C(Sc2ccc(F)cc2F)=C(Sc2ccc(F)cc2F)C(=O)c2ncncc21 | 12.5 (≈ 27.9 µM) | 12.5 (≈ 27.9 µM) | 6.3 (≈ 14 µM) | 6.3 (≈ 14 µM) | 1.6 (≈ 3.57 µM) | 6.3 (≈ 14 µM) |
| O=C1C(Sc2ccccc2F)=C(Sc2ccccc2F)C(=O)c2ncncc21 | 12.5 (≈ 30.3 µM) | 12.5 (≈ 30.3 µM) | 6.3 (≈ 15.3 µM) | 6.3 (≈ 15.3 µM) | 1.6 (≈ 3.88 µM) | 12.5 (≈ 30.3 µM) |
| O=C1C(Sc2ccc(O)cc2)=C(Sc2ccc(O)cc2)C(=O)c2ncncc21 | 25 (≈ 61.2 µM) | 25 (≈ 61.2 µM) | 3.2 (≈ 7.83 µM) | 3.2 (≈ 7.83 µM) | 12.5 (≈ 30.6 µM) | 12.5 (≈ 30.6 µM) |
| CCSC1=C(SCC)C(=O)c2ncncc2C1=O | 3.2 (≈ 11.4 µM) | 6.3 (≈ 22.5 µM) | 12.5 (≈ 44.6 µM) | 12.5 (≈ 44.6 µM) | 6.3 (≈ 22.5 µM) | 6.3 (≈ 22.5 µM) |
| O=C1C(SCCO)=C(SCCO)C(=O)c2ncncc21 | 25 (≈ 80 µM) | 12.5 (≈ 40 µM) | > 50 | 25 (≈ 80 µM) | 6.3 (≈ 20.2 µM) | 25 (≈ 80 µM) |
| COc1ccc(OC)c2ncncc12 | 25 (≈ 131 µM) | 50 (≈ 263 µM) | > 50 | > 50 | 50 (≈ 263 µM) | 50 (≈ 263 µM) |
| OC(Cn1cncn1)(Cn1cncn1)c1ccc(F)cc1F [FLUCONAZOLE] | 25 (≈ 81.6 µM) | 25 (≈ 81.6 µM) | 6.3 (≈ 20.6 µM) | 50 (≈ 163 µM) | 6.3 (≈ 20.6 µM) | 25 (≈ 81.6 µM) |
| Nc1nc(=O)[nH]cc1F [FLUCYTOSINE] | 6.3 (≈ 48.8 µM) | 6.3 (≈ 48.8 µM) | 3.2 (≈ 24.8 µM) | 3.2 (≈ 24.8 µM) | 12.5 (≈ 96.8 µM) | 6.3 (≈ 48.8 µM) |
